Sampled rows, rich in hits. Any-hit rate of the full collection: about 1.9%.
DAGLB inhibitor: DAGLB lipase inhibitors, primary screen, biochemical, fluorescence, HTS; actives 0.059% (n = 340,000); Diacylglycerol lipase-beta (Homo sapiens), Q8NCG7; inhibition, % at 5.17 µM; HEK293T DAGLB membrane lysate, EnzChek fluorogenic substrate; in the data active = inhibition above about 34%;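 also: 0% = enzyme with vehicle and 100% = wells lacking enzyme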
PLCb3 inh: human PLC-beta3 inhibitors, primary screen, biochemical, fluorescence; 1-phosphatidylinositol 4,5-bisphosphate phosphodiesterase beta-3 (Homo sapiens), Q01970; Purified PLC-beta3, fluorogenic substrate; inhibition, % at 12.2 µM; actives 0.18% (n = 370,000); in the data active = inhibition above about 11%;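 also: 0% = median of compound wells on plate and 100% = full blocker control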
Tb MetRS inh: T. brucei MetRS inhibitors, primary screen, biochemical, luminescence; purified T. brucei MetRS, ATP depletion, Kinase-Glo luminescence; actives 0.4% (n = 360,000); methionyl-tRNA synthetase (Trypanosoma brucei brucei); inhibition, % at 11.9 µM;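 active = inhibition above a per-plate cutoff of the control wells' mean inhibition plus 3 SD, cut at about 5.5% in these data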;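 also: 0% = DMSO wells median and 100% = median of wells with control inhibitor compound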
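technique = Kinase-Glo luminescence, ATP depletion format | system = purified MetRS (methionyl-tRNA synthetase) enzyme from Trypanosoma brucei | timing = 15 min preincubation, 2 h reaction, all 25 °C | evaluation = percent inhibition versus plate control medians | dosing = single dose, 11.9 µM final nominal, 0.9% final DMSO | also added = substrates ATP, L-methionine and bulk Escherichia coli tRNA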
sPLA2-III inh: human group III sPLA2 inhibitors, primary screen, biochemical, QFRET, BODIPY PC-A2 liposome substrate; Group 3 secretory phospholipase A2 (Homo sapiens), Q9NZ20; QFRET BODIPY PC-A2 liposome hydrolysis, fluorescence; inhibition, % at 12.2 µM; actives 0.56% (n = 370,000); AID 743126, 2013;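 active = inhibition above mean plus 3 SD of compounds lying within the high and low control bounds, cut at about 19% in these data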;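 also: 0% = median of test compound wells and 100% = no enzyme DMSO wells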
PLCg1 inh: PLC-gamma1 enzyme inhibitors, primary screen, biochemical, fluorescence, purified enzyme. inhibition, % at 12.2 µM. fluorogenic substrate. actives 0.84% (n = 370,000); in the data active = inhibition above about 9.5%
Tb MetRS conf: T. brucei MetRS inhibitors, confirmation, biochemical, luminescence; shares compounds with Tb MetRS inh; T. brucei MetRS enzyme, luminescence (ATP depletion); inhibition, % at 11.9 µM; actives 93% (n = 1,400); in the data active = inhibition above about 7%
Jurkat cytotox: Jurkat T cell cytotoxicity, cytotoxicity control for T. brucei MetRS inhibitor project, luminescence, high throughput; AID 624413, 2012; inhibition, % at 8.3 µM; shares compounds with Tb MetRS inh; actives 12% (n = 1,400); Jurkat cells viability, ATP luminescence; in the data active = inhibition above about 15%;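 also: 0% = vehicle and 100% = reference inhibitor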
Tb MetRS inh FP: T. brucei MetRS inhibitors, orthogonal assay for T. brucei MetRS inhibitor project, biochemical, fluorescence polarization | AID 651607, 2012 | actives 44% (n = 1,400) | inhibition, % at 11.9 µM | shares compounds with Tb MetRS inh | purified T. brucei MetRS; in the data active = inhibition above about 17%;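 also: 0% = vehicle wells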
* = called active by the depositor; i = inactive; / = not tested or not shown.

SMILES	DAGLB inhibitor	PLCb3 inh	Tb MetRS inh	sPLA2-III inh	PLCg1 inh	Tb MetRS conf	Jurkat cytotox	Tb MetRS inh FP
O=C(NCc1ccco1)/C(=C/c1ccc(C(F)(F)F)cc1)c1nc2ccccc2[nH]1	6	-54	7.7*	-4	-45	5	30*	-3
Nc1c(C(=O)NCc2ccco2)c2nc3ccccc3nc2n1CCc1ccc(F)cc1	5	i	8.4*	-18	i	11*	14	10
OC(c1cc(F)cc(Cl)c1)c1ncc(-c2ccccc2C(F)(F)F)[nH]1 (stereo not given)	/	3	26*	-1	3	48*	81*	23*
N#Cc1nc(COc2ccc(Br)cc2)oc1NCCCn1ccnc1	0	-1	30*	-26	1	53*	7	31*
O=C1COc2ccccc2C(c2nnnn2-c2ccc3ccccc3c2)N1C1CC1 (stereo not given)	/	1	/	-8	-2	/	/	/
COc1ccc(CCC(=O)Nc2c(-c3ccc(N(C)C)cc3)[nH][nH]c2=O)cc1	/	-249	14*	12	-157	3	2	-1
COc1ccc([C@@H]2[C@@H]3C(=O)N(C(C)(C)C)C(=O)[C@@H]3[C@]3(Cc4ccccc4)C(=O)N(c4ccccc4)C(=O)N23)cc1	-4	0	0	-12	-1	/	/	/
O=C(NCC(O)c1nc2ccccc2[nH]1)c1cc2ccccc2[nH]1 (stereo not given)	/	-1	51*	-5	3	68*	0	40*
Nc1ccn([C@@H]2O[C@H](C(=O)N3CCN(CCO)CC3)[C@@H](O)[C@H]2O)c(=O)n1	/	-3	/	0	-1	/	/	/
COC(=O)C1=C(C)N(Cc2ccccc2C(F)(F)F)C(=NCc2ccc(OC)cc2)NC1c1ccc(C(F)(F)F)cc1 (stereo not given)	/	1	/	0	1	/	/	/
COc1cccc(C2CC(c3ccccc3Cl)Nc3nc(N)nn32)c1 (stereo not given)	-2	0	-1	12	-2	/	/	/
O=C(Nc1ccccc1)Nc1cc(OCC(F)(F)F)cc(OCC(F)(F)F)c1	-11	1	6.9*	-7	0	15*	89*	72*
O=C(CNC(=O)c1cccc(Br)c1)N/N=C/c1cccs1	1	-4	6.0*	-6	0	20*	3	2
COc1ccc(NC(=O)CC2C(=O)N(C)C(=S)N2CCc2ccc(F)cc2)cc1 (stereo not given)	/	-4	50*	-37	5	67*	12	43*
CCOC(=O)C(=NC1CCS(=O)(=O)C1)NNc1ccc(Br)cc1 (stereo not given)	7	-10	15*	14	-5	46*	-5	14
COc1cc(-c2nnc(SCC(=O)NN=Cc3c[nH]c4ccccc34)n2-c2ccccc2)cc(OC)c1OC	/	2	/	-24	0	/	/	/
COC(=O)Cc1nnn2c1CC(OC)c1ccccc1-2 (stereo not given)	/	6	/	5	2	/	/	/
O=C(Cn1cc(C(=O)c2cccs2)c2ccccc21)NCc1ccc2c(c1)OCO2	0	-14	21*	-22	-10	35*	5	16
CSC[C@H]1CN(c2ccc(Br)cc2)C(=O)[C@@H]1CC(=O)Nc1ccccc1	-2	5	0	-5	3	/	/	/
O=C(Nc1ccc(NC(=S)NC(=O)c2cccs2)cc1)c1ccccc1	0	1	2	15	2	/	/	/
COCCNC(=O)CS(=O)Cc1nc(-c2ccccc2C)oc1C (stereo not given)	0	0	59*	-8	-2	3	-3	5
O=C(CSc1nc2ccc(Cl)cc2[nH]1)NCCc1ccc(Cl)cc1	-2	2	63*	-12	-1	72*	5	41*
CCOC(=O)C(/C=C(\C#N)C(=O)OCC)=C(/N)N1CCN(c2ccc(OC)cc2)CC1	0	6	22*	-6	6	43*	3	13
O=C(NCCc1nc2ccccc2[nH]1)/C(=C/c1ccc2c(c1)OCO2)NC(=O)c1ccccc1	1	-5	6.4*	-7	-2	9.6*	1	2
CCCCCCCCCC1NC(C(=O)O)Cc2c1[nH]c1ccccc21 (stereo not given)	-3	-27	70*	-11	-23	93*	-6	74*
SMILES	DAGLB inhibitor	PLCb3 inh	Tb MetRS inh	sPLA2-III inh	PLCg1 inh	Tb MetRS conf	Jurkat cytotox	Tb MetRS inh FP
OCCCNc1ncnc2c1[nH]c1ccccc12	2	-11	22*	5	-6	39*	3	23*
OC(c1ccccc1)(c1ccccc1)C1CCN(CCCNc2cccc(OC(F)(F)F)c2)CC1	/	3	/	-17	3	/	/	/
Cc1cc(C)cc(C(O)c2ncc(-c3ccc4ccccc4c3)[nH]2)c1 (stereo not given)	/	-28	7.5*	-26	-22	30*	7	17*
COCCCNC(=O)CSc1nnc(-c2ccncc2)n1-c1ccc(OC)cc1	/	4	/	2	0	/	/	/
O=C(CSc1nc2ccc(Cl)cc2[nH]1)NCc1ccco1	1	1	8.3*	-1	-2	13*	8	2
CN(CC(=O)Nc1cccc(F)c1)C(=O)c1ccc2c(c1)NC(=O)CS2	1	-3	4	-10	3	/	/	/
CCn1c(-c2ccccc2SC)n[nH]c1=S	-1	3	0	11	3	/	/	/
COC(=O)C1=C(C)N(C)C(=NCc2ccc3c(c2)OCO3)NC1c1cccc(Cl)c1 (stereo not given)	/	1	/	-2	1	/	/	/
O=C1C(NS(=O)(=O)c2ccccc2)=C(N2CCN(c3ccc(F)cc3)CC2)C(=O)c2ccccc21	27	-4	0	10	2	/	/	/
O=C(O)c1cc([N+](=O)[O-])ccc1N1CCCCC1	0	4	-1	3	4	/	/	/
COc1ccc(/C=N/NC2=NCCCCC2)c(OC)c1	0	-106	0	3	-77	/	/	/
COc1ccc(CC(N)c2csc(NC(=O)Nc3cc(OC)ccc3OC)n2)cc1 (stereo not given)	/	-1	0	19	5	/	/	/
CC(=O)N1CCc2cc(S(=O)(=O)NCCC(=O)NCc3ccccc3)ccc21	/	-1	/	-7	-2	/	/	/
CCc1ccc(CCNC(=O)OCCCN2CCC3(CCC(C)CC3)C2=O)cc1 (stereo not given)	/	2	/	-8	-1	/	/	/
CN(CC(=O)Nc1ccc(F)cc1)C(=O)CSc1nc2ncc(Cl)cc2[nH]1	4	-3	0	-2	0	/	/	/

Source: PubChem BioAssay (The Scripps Research Institute Molecular Screening Center)
